Measured values reported in ChEMBL document CHEMBL1154577, “Cytotoxic biflavonoids from Selaginella delicatula” (J Nat Prod, 2000).

Legend:
Raji [1] = assay: Cytotoxicity against human Raji cells after 3 days; assay type: functional, cell-based; settings: 72 h
Method in brief: (§1)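 K562 (erythroleukemia) and Raji (EBV-transformed B) cells grown in RPMI-1640 with 10% FCS, 100 U/mL penicillin and 100 µg/mL streptomycin at 37 °C under humidified 5% CO2. They were cultured with or without various concentrations for 3 days, then pulsed with tritiated thymidine for 16 h before harvest. Radioactivity was counted by scintillation and inhibition calculated; mean of three independent experiments.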

HeLa [2] = assay: Cytotoxicity against human HeLa cells after 3 days; assay type: functional, cell-based; settings: 72 h
Method in brief: (§2)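 Vero, Wish, Calu-1 and HeLa cells were kept in MEM with 10% FCS, 100 µg/mL streptomycin and 100 U/mL penicillin at 37 °C under humidified 5% CO2. Cells were exposed to various concentrations, or none, for 3 days, with a tritiated thymidine pulse for the final 16 h before harvest. Incorporation was read by scintillation counting and inhibition calculated; three independent experiments averaged.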

WISH [3] = assay: Cytotoxicity against human Wish cells after 3 days; assay type: cell-based; settings: 72 h; method in brief: as §2
Vero = assay: Cytotoxicity against african green monkey Vero cells after 3 days; assay type: cell-based; settings: Chlorocebus sabaeus, 72 h; method in brief: as §2
K562 [4] = assay: Cytotoxicity against human K562 cells after 3 days; assay type: functional, cell-based; settings: K562, 72 h; method in brief: as §1
Calu-1 [5] = assay: Cytotoxicity against human Calu1 cells after 3 days; assay type: functional, cell-based; settings: Calu-1, 72 h; method in brief: as §2
WISH [6] = assay: Cytotoxicity against human Wish cells at 100 uM after 3 days; assay type: cell-based; settings: 72 h; method in brief: as §2
Calu-1 [7] = assay: Cytotoxicity against human Calu1 cells at 100 uM after 3 days; assay type: functional; settings: Calu-1, 72 h; method in brief: as §2
Raji [8] = assay: Cytotoxicity against human Raji cells at 25 uM after 3 days; assay type: functional; settings: 72 h; method in brief: as §1
Raji [9] = assay: Cytotoxicity against human Raji cells at 12.5 uM after 3 days; assay type: functional; settings: 72 h; method in brief: as §1
Calu-1 [10] = assay: Cytotoxicity against human Calu1 cells at 12.5 uM after 3 days; assay type: functional; settings: Calu-1, 72 h; method in brief: as §2
HeLa [11] = assay: Cytotoxicity against human HeLa cells at 100 uM after 3 days; assay type: functional; settings: 72 h; method in brief: as §2
[12] = Cytotoxicity against african green monkey Vero cells at 100 uM after 3 days; assay type: cell-based; settings: chlorocebus sabaeus, read-out: INH; method in brief: as §2
Raji [13] = assay: Cytotoxicity against human Raji cells at 100 uM after 3 days; assay type: functional; settings: 72 h; method in brief: as §1
Calu-1 [14] = assay: Cytotoxicity against human Calu1 cells at 25 uM after 3 days; assay type: functional; settings: Calu-1, 72 h; method in brief: as §2
Calu-1 [15] = assay: Cytotoxicity against human Calu1 cells at 50 uM after 3 days; assay type: functional; settings: Calu-1, 72 h; method in brief: as §2
K562 [16] = assay: Cytotoxicity against human K562 cells at 100 uM after 3 days; assay type: functional; settings: K562, 72 h; method in brief: as §1
Raji [17] = assay: Cytotoxicity against human Raji cells at 50 uM after 3 days; assay type: functional; settings: 72 h; method in brief: as §1

Compound	IC50 (Raji [1]) [µM]	IC50 (HeLa [2]) [µM]	IC50 (WISH [3]) [µM]	IC50 (Vero) [µM]	IC50 (K562 [4]) [µM]	IC50 (Calu-1 [5]) [µM]	inhibition (INH) (WISH [6]) [%]	inhibition at 100 µM (Calu-1 [7]) [%]	inhibition at 25 µM (Raji [8]) [%]	inhibition at 12.5 µM (Raji [9]) [%]	inhibition at 12.5 µM (Calu-1 [10]) [%]	inhibition at 100 µM (HeLa [11]) [%]	cytotoxicity at 72 h, 100 µM [12] [%]	inhibition at 100 µM (Raji [13]) [%]	inhibition at 25 µM (Calu-1 [14]) [%]	inhibition at 50 µM (Calu-1 [15]) [%]	inhibition at 100 µM (K562 [16]) [%]	inhibition at 50 µM (Raji [17]) [%]
O=c1cc(-c2ccc(O)c(-c3c(O)cc4oc(-c5ccc(O)cc5)cc(=O)c4c3O)c2)oc2cc(O)cc(O)c12 [ROBUSTAFLAVONE]	> 100	> 100	> 100	> 100	> 100	> 100												
COc1cc(O)c2c(=O)cc(-c3ccc(OC)c(-c4c(O)cc5c(c4O)C(=O)C[C@H](c4ccc(O)cc4)O5)c3)oc2c1							-65	100	22.3	17.9	15.8	35	26.8	96.3	29.9	55.4	18	24.7
O=c1cc(-c2ccc(O)c(-c3c(O)cc(O)c4c(=O)cc(-c5ccc(O)cc5)oc34)c2)oc2cc(O)cc(O)c12 [AMENTOFLAVONE]	> 100	> 100	> 100	> 100	> 100	> 100												
COc1cc(O)c2c(=O)cc(-c3ccc(OC)c(-c4c(O)cc5oc(-c6ccc(O)cc6)cc(=O)c5c4O)c3)oc2c1	> 100	> 100	> 100	> 100	> 100	> 100												
COc1cc(O)c2c(=O)cc(-c3ccc(OC)c(-c4c(OC)cc5c(c4O)C(=O)C[C@H](c4ccc(O)cc4)O5)c3)oc2c1	> 100	> 100	> 100	> 100	> 100	> 100												
COc1ccc(-c2cc(=O)c3c(O)cc(O)cc3o2)cc1-c1c(O)cc2oc(-c3ccc(O)cc3)cc(=O)c2c1O							-90	100	60.7	34.2	42.6	5.5	-6.6	98.4	44.6	77.9	10.8	68.5
